The nature of data set [1]: Cytotoxicity against human CEMx174 5.25M7 cells after 4 days by XTT assay. The class given is cell-based. In outline:
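Graded compound concentrations added to an equal volume of CEMx174 5.25M7 cells (5 × 10⁵/mL) and incubated 4 days at 37 °C. XTT (1 mg/mL) containing 0.02 mM PMS was added and absorbance read at 450 nm after 4 h. CC50 by CalcuSyn.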
(Tetrazolium dyes change colour on reduction, which living cells bring about.)

Data set [2] relates to Human immunodeficiency virus 1. The data set can be described thus: Antiviral activity against R5 tropic HIV1 BaL infected in human CEMx174 5.25M7 cells after 3 days by luciferase assay. Type of data set: functional, organism-based. The following applies: Human immunodeficiency virus 1, BaL, CEMx174 5.25M7, 72 h; for pIC50: read-out: IC50; for IC50: read-out: pIC50 (converted). In outline:
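Compound at graded concentrations, in triplicate, preincubated with an equal volume of HIV-1 Bal (MOI 0.01) at 37 °C for 30 min. CEMx174 5.25M7 cells (5 × 10⁵/mL; CD4+, CXCR4+, CCR5+) were then added. After overnight culture the medium was replaced. On day 3 the cells were lysed and luciferase activity read. IC50 from percent inhibition by CalcuSyn.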

The target of data set [3] is Human immunodeficiency virus type 1 reverse transcriptase (Human immunodeficiency virus 1, UniProt Q72547). As to the kind of experiment: Inhibition of HIV1 reverse transcriptase after 1 hr by ELISA. On the technique in general: In an ELISA, binding on a coated surface is turned into a signal by an enzyme label.
Data set [4] concerns the target Human immunodeficiency virus type 1 integrase (Human immunodeficiency virus 1, UniProt Q7ZJM1). As to the kind of experiment: Inhibition of HIV1 integrase after 1 hr. The essentials:
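Integrase (F185K/C280S IN1-288, expressed in E. coli) assayed in wells coated with a donor DNA duplex substrate. Final read-out by alkaline phosphatase at 405 nm, after PBS-Tween washes and 1% BSA at 37 °C for 40 min. ABPS included as control. IC50 by CalcuSyn.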

The next data set has as its target Protease (Human immunodeficiency virus 1, UniProt Q9YQ12). As to the kind of experiment: Inhibition of HIV1 recombinant protease. The essentials: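 Recombinant HIV-1 protease, purified, in 0.1 mol/L sodium acetate pH 5.0 with 0.9 mol/L NaCl, 1 mmol/L DTT, 1 mmol/L EDTA and a fluorescent peptide substrate. Graded compound concentrations were preincubated in this buffer for 20 min at 37 °C, then enzyme was added to start the reaction. Percent inhibition and IC50 were calculated.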

The nature of data set [5]: Selectivity index, CC50 for human CEMx174 5.25M7 cells to IC50 for R5 tropic HIV1 BaL. Type of data set: functional. In outline: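 Ratio of CC50 (XTT, CEMx174 5.25M7 cells, 4 days) to IC50 (HIV-1 Bal luciferase infection assay, day 3) in the same cell line.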

As a reminder, the CC50 is the concentration giving 50% cytotoxicity. Higher therefore signals lower toxicity to the cells. One may read the pIC50 as the negative decadic logarithm of the IC50, by convention in mol/L.

SMILES strings stand for the structures. pIC50: −log10 of the molar value.

Sequence of Protease (Q9YQ12 whole entry): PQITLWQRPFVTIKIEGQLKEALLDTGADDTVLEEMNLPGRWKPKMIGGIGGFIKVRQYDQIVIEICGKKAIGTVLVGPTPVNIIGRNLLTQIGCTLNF
Sequence of Human immunodeficiency virus type 1 integrase (Q7ZJM1 whole entry): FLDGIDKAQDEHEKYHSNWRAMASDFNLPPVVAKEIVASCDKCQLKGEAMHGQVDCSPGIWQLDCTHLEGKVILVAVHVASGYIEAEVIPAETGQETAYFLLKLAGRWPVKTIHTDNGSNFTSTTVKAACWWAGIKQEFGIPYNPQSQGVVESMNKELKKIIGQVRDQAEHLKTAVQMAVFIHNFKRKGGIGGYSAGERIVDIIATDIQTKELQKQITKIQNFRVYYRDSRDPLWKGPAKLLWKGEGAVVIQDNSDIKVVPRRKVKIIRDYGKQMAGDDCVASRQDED

As to `O=C(NN1C(=O)[C@@H]2C3C=CC(C4CC43)[C@@H]2C1=O)c1ccc(CN2CCN(c3ccncc3)C2=O)cc1` (stereo partly drawn), in data set [1], the CC50 at 96 h is greater than 165 µM. The pIC50 in data set [2] was less than 3.78.

With `O=C(NN1C(=O)[C@@H]2C3C=CC(C4CC43)[C@@H]2C1=O)c1ccc(Cn2cnc3ccccc32)cc1` (stereo partly drawn), the half-maximal cytotoxic concentration (CC50) at 96 h in data set [1] was 120 µM. Moreover, the negative-log IC50 (pIC50) in data set [3] is less than 3.34; in data set [2], 6.39; in data set [4], less than 3.64; on Protease, less than 3.94. The IC50 in data set [2] was 0.41 µM. Also, in data set [5], the “Selectivity Index” value was determined as 291.68.

Molecule `Cc1nc2ccccc2n1Cc1ccc(C(=O)NN2C(=O)[C@@H]3C4C=CC(C5CC54)[C@@H]3C2=O)cc1` (stereo partly drawn) had a CC50 at 96 h in data set [1] of 1.02 µM. Further, in data set [2], the pIC50 was 5.77 and the IC50 was 1.68 µM. In addition, the “Selectivity Index” value in data set [5] was 0.61.

`O=C(NN1C(=O)[C@@H]2C3C=CC(C4CC43)[C@@H]2C1=O)c1ccc(COc2ccc(F)cc2)cc1` (stereo partly drawn) showed a CC50 at 96 h in data set [1] of 29.7 µM. Besides, in data set [2], the pIC50 is 4.50 and the IC50 is 31.5 µM. Moreover, the “Selectivity Index” value in data set [5] is listed as 0.94.

Take `Cc1ccc(C)n1-c1ccc(C(=O)NN2C(=O)C3C4C=CC(C5CC45)C3C2=O)cc1` (stereo not drawn): in data set [1], the CC50 at 96 h is 3.54 µM. In data set [2], the negative logarithm of the IC50 (pIC50) is 5.11 and the IC50 was 7.8 µM. Also, the “Selectivity Index” value in data set [5] is recorded as 0.45.

Turning to `Cc1nnc(C(C)C)n1-c1ccc(C(=O)NN2C(=O)C3C4C=CC(C5CC45)C3C2=O)cc1` (stereo not drawn), the CC50 at 96 h in data set [1] was greater than 185 µM. Also, in data set [2], the pIC50 is less than 3.73.

In turn, `Cc1cccc(C)c1C(=O)N1CCC(C(=O)NN2C(=O)C3C4C=CC(C5CC45)C3C2=O)CC1` (stereo not drawn) displayed a CC50 at 96 h in data set [1] greater than 118 µM. For the same molecule, the pIC50 in data set [2] is less than 3.93.

`O=C(N[C@H](C(=O)NN1C(=O)C2C3C=CC(C4CC34)C2C1=O)c1ccccc1)c1ccccc1` (stereo partly drawn) had a CC50 at 96 h in data set [1] greater than 181 µM. Besides, in data set [2], the pIC50 was 3.81 and the IC50 was 155 µM. In data set [5], the “Selectivity Index” value is greater than 1.17.

With `O=C(N[C@@H](Cc1ccccc1)C(=O)NN1C(=O)C2C3C=CC(C4CC34)C2C1=O)c1ccccc1` (stereo partly drawn), in data set [2], the pIC50 was 4.05 and the IC50 is 89.3 µM.

`CN(CCCN1C(=O)C2C3C=CC(C4CC34)C2C1=O)Cc1ccccc1` (stereo not drawn): the 50% cytotoxic concentration (CC50) at 96 h in data set [1] was found to be 84 µM. Also, in data set [2], the negative-log IC50 (pIC50) was 4.52 and the IC50 was 30.4 µM. Moreover, the “Selectivity Index” value in data set [5] came out at 2.76.

Molecule `O=C(Nc1ccccc1)c1ccc(CN2C(=O)C3C4C=CC(C5CC45)C3C2=O)cc1` (stereo not drawn) registered a half-maximal cytotoxic concentration (CC50) at 96 h in data set [1] of 44 µM. Also, in data set [2], the pIC50 was 5.24 and the IC50 is 5.7 µM. Also, in data set [5], the “Selectivity Index” value turned out to be 7.72.

For `O=C1C2C3C=CC(C4CC34)C2C(=O)N1CCC(=O)n1cnc2ccccc21` (stereo not drawn), the CC50 at 96 h in data set [1] was greater than 221 µM. Besides, in data set [2], the pIC50 was less than 3.65.

Regarding `CN1CCN(Cc2ccc(C(=O)NN3C(=O)[C@@H]4C5C=CC(C6CC65)[C@@H]4C3=O)cc2)CC1` (stereo partly drawn), in data set [2], the pIC50 was 4.08 and the IC50 is 82.8 µM.

`O=C(NN1C(=O)[C@@H]2C3C=CC(C4CC43)[C@@H]2C1=O)c1ccc(CNc2cccc(Cl)c2)cc1` (stereo partly drawn) had a CC50 at 96 h in data set [1] of 27.8 µM. Besides, in data set [2], the pIC50 was 4.88 and the IC50 is 13.2 µM. The “Selectivity Index” value in data set [5] turned out to be 2.01.

In data set [1], `CC(C)CN(Cc1ccc(C(=O)NN2C(=O)[C@@H]3C4C=CC(C5CC54)[C@@H]3C2=O)cc1)c1ccccc1` (stereo partly drawn) gave a half-maximal cytotoxic concentration (CC50) at 96 h of 32.7 µM. Besides, in data set [2], the pIC50 was 4.88 and the IC50 was 13.2 µM. Moreover, the “Selectivity Index” value in data set [5] was determined as 2.48.

`CCN(Cc1ccc(C(=O)NN2C(=O)[C@@H]3C4C=CC(C5CC54)[C@@H]3C2=O)cc1)c1ccccc1` (stereo partly drawn) had a CC50 at 96 h in data set [1] of 57 µM. In data set [2], the pIC50 was 4.24 and the IC50 is 57.1 µM. The “Selectivity Index” value in data set [5] amounted to 1.

Consider `O=C(NN1C(=O)[C@@H]2C3C=CC(C4CC43)[C@@H]2C1=O)c1ccc(CN(Cc2ccccc2)c2ccccc2)cc1` (stereo partly drawn), for which the CC50 at 96 h in data set [1] stood at 25.5 µM. For the same molecule, in data set [2], the pIC50 was 4.77 and the IC50 was 17.1 µM. Further, the “Selectivity Index” value in data set [5] worked out at 1.51.

In the case of `Cc1ccc(-c2ccc3c(c2)C=C(C(=O)Nc2ccc(C[N+](C)(C)C4CCOCC4)cc2)CCC3)cc1.[Cl-]`, the CC50 at 96 h in data set [1] is 7.88 µM. In addition, the pIC50 in data set [2] is 7.30. Also, the “Selectivity Index” value in data set [5] stood at 157.6.

Turning to `O=C(NN1C(=O)[C@@H]2[C@@H]3C=C[C@@H]([C@H]4C[C@@H]34)[C@@H]2C1=O)c1ccc(C(F)(F)F)cc1` [TECOVIRIMAT], in data set [2], the pIC50 is less than 3.70.

Source of the values: ChEMBL document CHEMBL1240449, “Tricyclononene carboxamide derivatives as novel anti-HIV-1 agents” (Eur J Med Chem, 2010).
